According to PMC2754042 (Journal of medicinal chemistry, 2008):
Where a name gives a salt, the structure may show the parent alone. Where a SMILES comes first, the peptide text is derived from it. The star is where a group is joined. Cbz = O=C(OCc1ccccc1)*

Legend:
Breast cancer cell lines = assay: NCI sixty cell panel, breast subpanel; format: cell-based; conditions: Homo sapiens, read-out: pTGI Breast
[1] = system: sixty human tumor cell lines; assay: NCI sixty cell panel, mean of full panel; format: cell-based; conditions: for GI50: read-out: pGI50 MG-MID (converted); for CC50: read-out: pLC50 MG-MID (converted); for IC (TGI): read-out: pTGI MG-MID
Renal cancer cell lines = assay: NCI sixty cell panel, renal subpanel; format: cell-based; conditions: Homo sapiens, read-out: pTGI Renal
Colon cancer cell lines = assay: NCI sixty cell panel, colon subpanel; format: cell-based; conditions: Homo sapiens, read-out: pTGI Colon
Melanoma cell lines = assay: NCI sixty cell panel, melanoma subpanel; format: cell-based; conditions: Homo sapiens, read-out: pTGI Melanoma
C-erbB2 = assay: Stability of C-erbB2 and β-actin in MCF-7 cells; format: cell-based, human; conditions: Western blot
Summary of the method: (§1)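 MCF7 cells (1×10^6) seeded in six-well plates and grown overnight. Cycloheximide (100 µmol/L) given alone, with MG-132 (10 µmol/L), or with test compound for 8 and 16 h in total. Lysates Western blotted with polyclonal anti-BCA2 (1:800), monoclonal anti-β-actin (1:5000) and monoclonal anti-C-erbB2 (1:2000). Band mean grey value and integrated density expressed relative to control sample; protein levels normalised to β-actin.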

[2] = system: PMET, B1647, HEL and M07e; assay: PMET inhibition in human leukemic cell lines B1647, HEL and M07e; format: cell-based; conditions: read-out: PMET inhibition IC50
Summary of the method: (§2)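 Plasma membrane electron transport assay: leukemic cells (10^5 per well in 0.1 ml) pretreated 30 min with test compound in DMSO (<0.1% final). WST-1 and mPMS then added (final 500 µM and 20 µM). WST-1 reduction followed in real time at 450 nm and expressed as % of control.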

[3] = system: Ovarian cancer cell lines; assay: NCI sixty cell panel, ovarian subpanel; format: cell-based; conditions: Homo sapiens, read-out: pTGI Ovarian
HL60 and HL60 ρ^0 cells = assay: 2-day MTT cell proliferation assay in HL60 and HL60ρ0 cells; format: cell-based; conditions: Homo sapiens, HL-60, 48 h, read-out: IC50 for cell proliferation
Summary of the method: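 Cells exposed to test compound for 48 h, then MTT reduction read as a measure of proliferation. IC50 for cell proliferation derived from the readings.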

[4] = system: panel of 36 human tumor cell lines; assay: Oncotest 36 cell line assay; format: cell-based; conditions: four days exposure
Summary of the method: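 Panel of 36 lines: 24 derived from patient tumor xenografts passaged subcutaneously in nude mice, 12 commercial. Grown at 37°C, 5% CO2, in RPMI 1640 with 10% fetal calf serum and 0.1 mg/ml gentamicin. Test compound added one day after plating, at 5 concentrations, for four days. DNA content read by propidium iodide fluorescence. Three independent experiments, each in triplicate; IC70 values.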

HL-60-TB leukemia = assay: Human tumor xenograft in nude mice; format: in vivo; conditions: HL-60-TB leukemia xenograft in nude mice
[5] = system: leukemia cell lines HL-60, K562, MOLT-4, CCRF-CEM, RPMI-8226, SR; assay: Hollow fiber assay; format: in vivo, human; conditions: panel of six leukemia cell lines
[6] = system: plasma membrane electron transport (PMET), HL60 and HL60ρ^0 cells; assay: PMET inhibition; format: cell-based, human; conditions: at 200 µM, 30 min pretreatment
Summary of the method: as §2

Leukemia cell lines = assay: NCI sixty cell panel, leukemia subpanel; format: cell-based; conditions: Homo sapiens; for IC (TGI): read-out: pTGI Leukemia
[7] = system: Prostate cancer cell lines; assay: cells; format: cell-based; conditions: Homo sapiens, read-out: pTGI Prostate
BCA2 = assay: Analysis of BCA2 protein stability in MCF7 cells; format: cell-based, human; conditions: MCF-7 cells, in the presence of cycloheximide (CHX), 16 h
Summary of the method: as §1

CNS cancer cell lines = assay: cells; format: cell-based; conditions: Homo sapiens, read-out: pTGI CNS
NSCLC cell lines = assay: NCI sixty cell panel, NSCLC subpanel; format: cell-based; conditions: Homo sapiens, read-out: pTGI NSCLC

Row | Compound | GI50 [1] | CC50 [1] | IC (TGI) [1] | further results
1 | O=C1Nc2ccccc2/C1=C\c1cccc(/C=C2/C(=O)Nc3ccccc32)n1 [Compound 3a] | 0.457 µM | 14.1 µM |  | IC (TGI) (Breast cancer cell lines): 2 µM; IC (TGI) (Renal cancer cell lines): 1.62 µM
2 | O=C1Nc2cccc(Cl)c2/C1=C\c1cccc(/C=C2/C(=O)Nc3cccc(Cl)c32)n1 [Compound 3b] | 0.457 µM |  |  | IC (TGI) (Colon cancer cell lines): 5.01 µM; IC (TGI) (Melanoma cell lines): 3.16 µM; effects on β-actin or the oncogenic receptor C-erbB2 (C-erbB2): No effects; IC50 [2]: 15 to 30 µM; IC (TGI) [3]: 2.82 µM; IC50 (HL60 and HL60 ρ^0 cells): 3 to 8 µM; mean IC70 [4]: 0.35 µg/mL
3 | O=C1Nc2ccc(Cl)cc2/C1=C\c1cccc(/C=C2/C(=O)Nc3ccc(Cl)cc32)n1 [Compound 3c] | 1.07 µM | 16.2 µM | 3.39 µM | IC50 (HL60 and HL60 ρ^0 cells): 3 to 8 µM
4 | COc1ccc2c(c1)/C(=C\c1cccc(/C=C3/C(=O)Nc4ccc(OC)cc43)n1)C(=O)N2 [Compound 3d] | 1.2 µM | 39.8 µM | 7.08 µM | IC (TGI) (Melanoma cell lines): 3.98 µM; IC50 [2]: 30 to 45 µM; distal site antitumor activity in xenograft (HL-60-TB leukemia): did not show significant activity; hollow fiber assay combined i.p. + s.c. score [5]: 22; mean IC70 [4]: 0.56 µg/mL
5 | O=C1Nc2ccc(O)cc2/C1=C\c1cccc(/C=C2/C(=O)Nc3ccc(O)cc32)n1 [Compound 3e] | 39.8 µM | 97.7 µM | 87.1 µM | IC50 [2]: 40 to 50 µM
6 | O=C(O)CCC(=O)c1ccc2c(c1)/C(=C\c1cccc(/C=C3/C(=O)Nc4ccc(C(=O)CCC(=O)O)cc43)n1)C(=O)N2 [Compound 3f] | 75.9 µM |  | 95.5 µM | 
7 | CN(C)c1ccc2c(c1)/C(=C\c1cccc(/C=C3/C(=O)Nc4ccc(N(C)C)cc43)n1)C(=O)N2 [Compound 3g] | 5.37 µM | 91.2 µM | 40.7 µM | PMET inhibition [6]: inactive; IC (TGI) (Renal cancer cell lines): 50.1 µM
8 | O=C1Nc2ccc(F)cc2/C1=C\c1cccc(/C=C2/C(=O)Nc3ccc(F)cc32)n1 [Compound 3h] | 3.24 µM | 60.3 µM | 11.7 µM | IC (TGI) [3]: 25.1 µM
9 | O=C1Nc2ccc(C(=O)O)cc2/C1=C\c1cccc(/C=C2/C(=O)Nc3ccc(C(=O)O)cc32)n1 [Compound 3i] |  | 89.1 µM | 83.2 µM | PMET inhibition [6]: inactive
10 | O=C1Nc2ccc(Br)cc2/C1=C\c1cccc(/C=C2/C(=O)Nc3ccc(Br)cc32)n1 [Compound 3j] | 8.32 µM | 56.2 µM |  | IC (TGI) [3]: 25.7 µM
11 | O=C1Nc2ccc(S(=O)(=O)O)cc2/C1=C\c1cccc(/C=C2/C(=O)Nc3ccc(S(=O)(=O)O)cc32)n1 [Compound 3k] | 97.7 µM |  |  | 
12 | O=C1Nc2cc(Cl)ccc2/C1=C\c1cccc(/C=C2/C(=O)Nc3cc(Cl)ccc32)n1 [Compound 3l] | 2.04 µM | 39.8 µM | 8.71 µM | 
13 | Cc1cc2c(cc1O)/C(=C\c1cccc(/C=C3/C(=O)Nc4cc(C)c(O)cc43)n1)C(=O)N2 [Compound 3m] | 69.2 µM |  | 97.7 µM | 
14 | COc1cc2c(cc1C)NC(=O)/C2=C/c1cccc(/C=C2/C(=O)Nc3cc(C)c(OC)cc32)n1 [Compound 3n] | 51.3 µM |  | 95.5 µM | 
15 | CN1C(=O)/C(=C/c2cccc(/C=C3/C(=O)N(C)c4ccccc43)n2)c2ccccc21 [Compound 3o] | 8.13 µM | 49 µM | 26.9 µM | IC (TGI) (Leukemia cell lines): 15.8 µM; IC (TGI) [7]: 39.8 µM; PMET inhibition [6]: inactive
16 | COc1ccc2c(c1)/C(=C\c1cccc(/C=C3/C(=O)N(C)c4ccc(OC)cc43)n1)C(=O)N2C [Compound 3p] | 1.74 µM | 43.7 µM | 12.3 µM | GI50 (Leukemia cell lines; read-out: pGI50 Leukemia (converted)): 1.17 µM; IC (TGI) (Breast cancer cell lines): 20 µM; IC (TGI) [3]: 31.6 µM
17 | O=C1Nc2ccccc2/C1=c1/[nH]c(=O)/c(=C2/C(=O)Nc3ccccc32)[nH]c1=O [Compound 7a] | 89.1 µM |  |  | 
18 | CC(=O)n1c(=O)/c(=C/c2c[nH]c3ccccc23)n(C(C)=O)c(=O)/c1=C/c1c[nH]c2ccccc12 [Compound 8a] | 74.1 µM |  | 91.2 µM | PMET inhibition [6]: inactive; IC (TGI) (Renal cancer cell lines): 50.1 µM
19 | O=c1[nH]/c(=C\c2c[nH]c3ccccc23)c(=O)[nH]/c1=C\c1c[nH]c2ccccc12 [Compound 9a] | 81.3 µM |  |  | PMET inhibition [6]: inactive
20 | COc1ccc2[nH]cc(/C=c3\[nH]c(=O)/c(=C/c4c[nH]c5ccc(OC)cc45)[nH]c3=O)c2c1 [Compound 9b] | 93.3 µM |  |  | 
21 | CC(C)C[C@@H](C=O)NC(=O)[C@H](CC(C)C)NC(=O)[C@H](CC(C)C)NC(=O)OCc1ccccc1 [MG-132, Z-Leu-Leu-Leu-al] (Cbz-Leu-Leu-Leu-aldehyde) |  |  |  | increase of BCA2 protein compared to CHX treatment (BCA2): more than 10 fold
22 | CC[C@]1(O)C[C@H]2CN(CCc3c([nH]c4ccccc34)[C@@](C(=O)OC)(c3cc4c(cc3OC)N(C=O)[C@H]3[C@@](O)(C(=O)OC)[C@H](OC(C)=O)[C@]5(CC)C=CCN6CC[C@]43[C@@H]65)C2)C1 [Vincrist ine sulfate, reference compound] | 0.2 µM |  | 10 µM | IC (TGI) (Leukemia cell lines): 15.8 µM; IC (TGI) (CNS cancer cell lines): 6.31 µM; IC (TGI) (Colon cancer cell lines): 3.98 µM; IC (TGI) (Melanoma cell lines): 7.94 µM; IC (TGI) (NSCLC cell lines): 15.8 µM; IC (TGI) (Breast cancer cell lines): 7.94 µM; IC (TGI) [3]: 20 µM; IC (TGI) [7]: 6.31 µM; IC (TGI) (Renal cancer cell lines): 20 µM
